Compound activity: PubChem BioAssay, Broad Institute
T cruzi growth-1: T. cruzi intracellular proliferation inhibitors, primary screen, cell-based, beta-gal Tulahuen parasites, NIH3T3 host, luminescence. T. cruzi beta-gal in NIH3T3, GalScreen luminescence, 90 h. hit rate 5.9% among 77,000. inhibition, % at 8.34 µM. AID 624255, 2012;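 active = mean inhibition above about 93%, with at least 55% of replicates each passing it, limit read from the data, passing the limit was not always enough; inconclusive = only one of those two conditions holds; inactive = neither condition holds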
IDH1 R132H inh: inhibitors of IDH1 R132H reductase, primary screen, biochemical, plate reader, single point; inhibition, % at 10 µM; hit rate 0.18% among 70,000; Isocitrate dehydrogenase [NADP] cytoplasmic (Homo sapiens), O75874; AID 624101, 2012; diaphorase/resazurin fluorescence, 60 min; in the data active = inhibition above about 34%; inconclusive = no clear call, values can overlap the other calls; inactive = below about 11%
Target sequence (O75874 whole entry R132H): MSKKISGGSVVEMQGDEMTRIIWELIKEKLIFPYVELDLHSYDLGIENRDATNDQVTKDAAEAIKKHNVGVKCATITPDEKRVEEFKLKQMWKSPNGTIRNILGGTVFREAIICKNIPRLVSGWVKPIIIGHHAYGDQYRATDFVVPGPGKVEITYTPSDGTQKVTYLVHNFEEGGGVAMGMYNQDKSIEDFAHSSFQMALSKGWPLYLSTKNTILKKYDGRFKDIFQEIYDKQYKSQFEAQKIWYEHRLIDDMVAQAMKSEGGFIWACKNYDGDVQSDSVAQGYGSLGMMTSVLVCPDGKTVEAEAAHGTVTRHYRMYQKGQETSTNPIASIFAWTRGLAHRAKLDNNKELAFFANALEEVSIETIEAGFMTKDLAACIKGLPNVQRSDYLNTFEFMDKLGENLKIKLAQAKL
GASC1 inh: inhibitors of GASC-1 (KDM4C) histone demethylase, primary screen, biochemical, single concentration HTS; inhibition, % at 12.5 µM; GST-KDM4C 2-372, H3K9me3 peptide, LANCE TR-FRET; AID 720574, 2013; hit rate 0.15% among 96,000;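 active = mean replicate inhibition above about 25%, with at least 55% of replicates also reaching it, limit read from the data, passing the limit was not always enough; inconclusive = only one of those two conditions met; inactive = neither condition met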
Target sequence (Q9H3R0 2-372 limits assumed): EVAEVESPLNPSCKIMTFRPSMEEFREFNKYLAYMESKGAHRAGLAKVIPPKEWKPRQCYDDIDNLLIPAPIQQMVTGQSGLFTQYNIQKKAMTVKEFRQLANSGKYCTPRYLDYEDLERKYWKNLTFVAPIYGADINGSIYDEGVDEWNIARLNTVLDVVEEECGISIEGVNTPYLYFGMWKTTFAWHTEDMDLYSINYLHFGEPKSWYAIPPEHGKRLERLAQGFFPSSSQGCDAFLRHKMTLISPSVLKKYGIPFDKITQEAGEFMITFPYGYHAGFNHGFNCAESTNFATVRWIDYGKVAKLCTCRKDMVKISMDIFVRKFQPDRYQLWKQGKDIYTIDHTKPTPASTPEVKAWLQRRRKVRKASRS
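material = GST-tagged GASC-1 (JMJD2C) catalytic fragment, aa 2-372 | amount = enzyme final amount 10 nM | medium = HEPES buffer, pH 7.5, plus ascorbate | also added = H3K9me3 peptide substrate, Fe(II), 2-oxoglutarate | dosing = single dose | times = 30 min demethylation and 1 h detection at room temperature | detection = LANCE TR-FRET | read-out basis = Fall in 671/618 emission ratio as inhibition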
T cruzi growth-2: T. cruzi intracellular proliferation inhibitors, confirmation, cell-based, NIH3T3 host, beta-gal parasite, luminescence, cherry-pick; shares compounds with T cruzi growth-1; hit rate 72% among 5,600; inhibition, % at 8.35 µM; T. cruzi beta-gal in NIH3T3, GalScreen luminescence, 90 h;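 active = mean replicate inhibition above about 95% and at least 55% of replicates individually reaching it, limit read from the data; inconclusive = only one of the two criteria is met; inactive = neither criterion is met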
T cruzi growth-3: inhibitors of intracellular T. cruzi replication, confirmation, NIH3T3 host cells, beta-gal parasites, cherry-pick, set 2 | T. cruzi beta-gal in NIH3T3, GalScreen luminescence, 90 h | inhibition, % at 2.09 µM | shares compounds with T cruzi growth-1 | hit rate 21% among 5,600;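 active = mean inhibition above about 95%, with at least 55% of replicates also reaching it, limit read from the data; inconclusive = meets just one of the two conditions; inactive = meets neither condition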
NIH3T3 tox: cytotoxicity in mouse NIH/3T3 fibroblasts, confirmation, cytotoxicity control for T. cruzi proliferation inhibitor project, cell-based, cherry-pick, single point. hit rate 14% among 5,600. shares compounds with T cruzi growth-1. NIH/3T3 viability, CellTiter-Glo ATP luminescence, 90 h. cytotoxicity (signal decrease), % at 8.35 µM;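 active = mean signal decrease across replicates above about 35% based on untreated-well scatter, with enough replicates individually passing, limit read from the data; inconclusive = no rule stated though some were filed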
NIH3T3 tox 2: NIH/3T3 fibroblast cytotoxicity, confirmation, cytotoxicity control, cell-based, cherry-pick, single point, set 2 | shares compounds with T cruzi growth-1 | NIH/3T3 viability, CellTiter-Glo ATP luminescence, 90 h | inhibition, % at 24.9 µM | hit rate 56% among 5,600 | AID 651744, 2012;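 active = mean loss of cell viability signal at or above a set limit, and enough replicates individually reaching it; inconclusive = meets only the mean limit or only the replicate share; inactive = meets neither condition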
Large screens that a line does not name were inactive (follow-up assays come after a bar, where shown); ! = a repeat was not active. Many of the other results were omitted from the sample, so hits are more common in it than they were.

CCCN(C)C[C@H]1OCCCC[C@H](C)Oc2ccc(NC(=O)CCCN(C)C)cc2C(=O)N([C@H](C)CO)C[C@@H]1C	none
CO[C@@H]1CN(C)C(=O)c2cc(NC(=O)C3CCOCC3)ccc2OC[C@@H](C)N(S(=O)(=O)c2ccc(C)cc2)C[C@H]1C	none (no result: GASC1 inh)
C[C@@H]1CN([C@@H](C)CO)C(=O)c2cc(C#Cc3cccc(F)c3)cnc2O[C@@H]1CN(C)C(=O)C1CCCCC1	none
O=S(=O)(c1ccc(F)cc1)N1CC[C@@H]2[C@H](CO)Nc3ccc(Br)cc3[C@@H]21	none (no result: IDH1 R132H inh)
COc1ccc(NC(=O)Nc2ccc3c(c2)C(=O)N([C@@H](C)CO)C[C@H](C)[C@H](CN(C)Cc2ccc4c(c2)OCO4)OCCCC[C@H](C)O3)cc1	T cruzi growth-1 118 (no result: IDH1 R132H inh) | T cruzi growth-2 102 | T cruzi growth-3 103 | NIH3T3 tox 40 | NIH3T3 tox 2 43
C[C@@H]1CCCCO[C@@H](CN(C)Cc2ccc3c(c2)OCO3)[C@H](C)CN([C@@H](C)CO)C(=O)c2cc(NS(=O)(=O)c3ccc(Cl)cc3)ccc2O1	none (no result: IDH1 R132H inh)
COc1cccc(-c2ccc([C@@H]3[C@H](C#N)N(C(=O)Cc4ccccc4)[C@H]3CO)cc2)c1	T cruzi growth-1 inconclusive (no result: IDH1 R132H inh) | T cruzi growth-2 110.9 | T cruzi growth-3 inactive | NIH3T3 tox inactive | NIH3T3 tox 2 33.0
CC(C)CC#Cc1ccc2c(c1)O[C@H](CN(C)Cc1ccccn1)[C@H](C)CN([C@H](C)CO)S2(=O)=O	T cruzi growth-1 115 | T cruzi growth-2 106 | T cruzi growth-3 inactive | NIH3T3 tox inactive | NIH3T3 tox 2 107
C[C@H]1CN([C@@H](C)CO)C(=O)c2cc(NS(=O)(=O)c3ccccc3)ccc2O[C@@H]1CN(C)Cc1ccc(C(F)(F)F)cc1	T cruzi growth-1 104 | T cruzi growth-2 inactive | T cruzi growth-3 inactive | NIH3T3 tox inactive | NIH3T3 tox 2 39
COc1ccc(S(=O)(=O)N(C)C[C@H]2Oc3ccc(NC(=O)Nc4cccc5ccccc45)cc3CC(=O)N([C@H](C)CO)C[C@@H]2C)cc1	none
C[C@@H]1CN([C@@H](C)CO)C(=O)c2cc(/C=C/c3ccccc3)cnc2O[C@H]1CN(C)Cc1cccnc1	none
C[C@@H]1CN([C@@H](C)CO)S(=O)(=O)c2ccc(-c3ccccc3)cc2O[C@H]1CN(C)S(=O)(=O)c1ccccc1F	T cruzi growth-1 124 | T cruzi growth-2 99 | T cruzi growth-3 105 | NIH3T3 tox 56 | NIH3T3 tox 2 66
N#C[C@@H]1[C@H](c2ccc(-c3ccc(F)cc3)cc2)[C@@H](CO)N1C(=O)Cc1ccccc1	none (no result: IDH1 R132H inh)
COCC(=O)Nc1ccc2c(c1)[C@H]1C[C@@H](CC(=O)NCc3ccccc3OC)O[C@@H](CO)[C@H]1O2	none
C[C@H](CO)N1C[C@H](C)[C@H](CN(C)Cc2ccc(-c3ccccc3)cc2)Oc2ccc(NC(=O)C3CC3)cc2C1=O	none (no result: IDH1 R132H inh)
COc1cccc(-c2ccc([C@@H]3[C@H]4CN(C(=O)c5ccc(F)cc5)CCCCN4[C@H]3CO)cc2)c1	none (no result: IDH1 R132H inh)
C[C@H]1CN([C@@H](C)CO)C(=O)c2c(c3ccccc3n2C)-c2ccccc2CO[C@H]1CN(C)C(=O)Nc1ccnc(N2CCOCC2)c1	none (no result: T cruzi growth-1, IDH1 R132H inh)
COc1ccccc1N(CC(=O)Nc1cccc([N+](=O)[O-])c1C)S(C)(=O)=O	none (no result: T cruzi growth-1, GASC1 inh)
C[C@@H]1CCCCO[C@H](CN(C)Cc2ccc(Cl)c(Cl)c2)[C@@H](C)CN([C@H](C)CO)C(=O)c2cc(NC(=O)Nc3ccc4c(c3)OCO4)ccc2O1	T cruzi growth-1 103 (no result: IDH1 R132H inh) | T cruzi growth-2 107 | T cruzi growth-3 105 | NIH3T3 tox inactive | NIH3T3 tox 2 inactive
COCc1cn(CC[C@@H]2CC[C@@H](NC(=O)c3ccncc3)[C@@H](CO)O2)nn1	T cruzi growth-1 127 | T cruzi growth-2 inactive | T cruzi growth-3 inactive | NIH3T3 tox inactive | NIH3T3 tox 2 inactive
COc1ccc(CN(C)C[C@@H]2OCCCC[C@@H](C)Oc3ccc(NC(=O)c4ccccc4)cc3C(=O)N([C@H](C)CO)C[C@H]2C)cc1	T cruzi growth-1 107 (no result: IDH1 R132H inh) | T cruzi growth-2 inactive | T cruzi growth-3 inactive | NIH3T3 tox inactive | NIH3T3 tox 2 81
CN(C)c1ccc2c(c1)[C@@H]1C[C@@H](CC(=O)NCc3ccc(Oc4ccccc4)cc3)O[C@H](CO)[C@@H]1O2	none (no result: GASC1 inh)
N#Cc1cccc(-c2ccc([C@H]3[C@H](CO)N4CCCCN(C(=O)Nc5ccc(F)cc5)C[C@@H]34)cc2)c1	T cruzi growth-1 102 (no result: IDH1 R132H inh) | T cruzi growth-2 104 | T cruzi growth-3 inactive | NIH3T3 tox inactive | NIH3T3 tox 2 105
O=C(NCc1cccnc1)c1cnn2c1NC(c1ccccc1)CC2C(F)(F)F (stereo not given)	none (no result: T cruzi growth-1, GASC1 inh)
C[C@H](CO)N1C[C@H](C)[C@H](CN(C)S(=O)(=O)c2ccccc2)Oc2ncc(C#Cc3ccc(C(F)(F)F)cc3)cc2C1=O	T cruzi growth-1 91.7 | T cruzi growth-2 107.4 | T cruzi growth-3 inactive | NIH3T3 tox inactive | NIH3T3 tox 2 31.8
C[C@@H]1CCCCO[C@@H](CN(C)C(=O)Nc2ccc(C(F)(F)F)cc2)[C@H](C)CN([C@H](C)CO)C(=O)c2cc(NS(=O)(=O)c3ccc(Cl)cc3)ccc2O1	T cruzi growth-1 inconclusive | T cruzi growth-2 inactive | T cruzi growth-3 118.5 | NIH3T3 tox inactive | NIH3T3 tox 2 inactive
C[C@@H]1CN([C@H](C)CO)C(=O)c2cc(C#Cc3ccc(F)cc3)cnc2O[C@@H]1CN(C)S(C)(=O)=O	none
COc1ccc(S(=O)(=O)N(C)C[C@@H]2Oc3ncc(C#Cc4ccc(C(F)(F)F)cc4)cc3C(=O)N([C@H](C)CO)C[C@@H]2C)cc1	none
C[C@@H]1CN([C@@H](C)CO)C(=O)c2cc(NC(=O)Nc3cccc4ccccc34)ccc2O[C@@H](C)CCCCO[C@@H]1CN(C)Cc1ccc(C(=O)O)cc1	none
